Test results published in ChEMBL document CHEMBL5653630, “Activation of the p53-MDM4 regulatory axis defines the anti-tumour response to PRMT5 inhibition through its role in regulating cellular splicing” (Sci Rep, 2018).

Tests used:
Type in all cases: functional
[1] = system: HCC1143; assay: Antiproliferative activity against human HCC1143 cells assessed as cell growth inhibition viability incubated for 6 days by celltiter-glo assay; conditions: HCC1143, 144 h, time 6 day
Outline: (§1)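 Cells were seeded in 384-well plates and incubated 24 h, then treated in duplicate with a 20-point, 2-fold dilution series (top dose ≤29 μM, ≤0.15% DMSO) for 6 days. CellTiter-Glo luminescence was read on day 0 and day 6. A 4-parameter fit was used, and curves needed at least 1.5 population doublings. gIC50 is the midpoint of the growth window between DMSO and T0.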

[2] = system: HCC1806; assay: Antiproliferative activity against human HCC1806 cells assessed as cell growth inhibition incubated for 6 days by celltiter-glo assay; conditions: HCC1806, 144 h, time 6 day; outline: as §1
[3] = system: HCC70; assay: Antiproliferative activity against human HCC70 cells assessed as cell growth inhibition incubated for 6 days by celltiter-glo assay; conditions: HCC70, 144 h, time 6 day; outline: as §1
[4] = system: HT-1376; assay: Antiproliferative activity against human HT-1376 cells assessed as cell growth inhibition incubated for 6 days by celltiter-glo assay; conditions: HT-1376, 144 h, time 6 day; outline: as §1
[5] = system: J82; assay: Antiproliferative activity against human J82 cells assessed as cell growth inhibition incubated for 6 days by celltiter-glo assay; conditions: J82, 144 h, time 6 day
Outline: (§2)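 Cells seeded in 384-well plates at an optimized density and held 24 h. Day 0: treated in duplicate with a 20-point two-fold series (top dose ≤29 μM, ≤0.15% DMSO) and incubated 6 days. CellTiter-Glo luminescence read at Day 0 and Day 6. Four-parameter fit. gIC50 = midpoint of the growth window between DMSO and T0. Curves required ≥1.5 population doublings.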

[6] = system: JeKo-1; assay: Antiproliferative activity against human JeKo-1 cells assessed as cell growth inhibition incubated for 6 days by celltiter-glo assay; conditions: JeKo-1, 144 h, time 6 day; outline: as §2
[7] = system: JM1; assay: Antiproliferative activity against human JM1 cells assessed as cell growth inhibition incubated for 6 days by celltiter-glo assay; conditions: JM1, 144 h, time 6 day; outline: as §2
[8] = system: JVM-2; assay: Antiproliferative activity against human JVM-2 cells assessed as cell growth inhibition incubated for 6 days by celltiter-glo assay; conditions: JVM-2, 144 h, time 6 day; outline: as §2
[9] = system: LN-229; assay: Antiproliferative activity against human LN-229 cells assessed as cell growth inhibition incubated for 6 days by celltiter-glo assay; conditions: LN-229, 144 h, time 6 day; outline: as §2
[10] = system: MDA-MB-231; assay: Antiproliferative activity against human MDA-MB-231 cells assessed as cell growth inhibition incubated for 6 days by celltiter-glo assay; conditions: MDA-MB-231, 144 h, time 6 day; outline: as §2
[11] = system: MDA-MB-453; assay: Antiproliferative activity against human MDA-MB-453 cells assessed as cell growth inhibition incubated for 6 days by celltiter-glo assay; conditions: MDA-MB-453, 144 h, time 6 day; outline: as §2
[12] = system: MDA-MB-468; assay: Antiproliferative activity against human MDA-MB-468 cells assessed as cell growth inhibition incubated for 6 days by celltiter-glo assay; conditions: MDA-MB-468, 144 h, time 6 day; outline: as §2
[13] = Antiproliferative activity against human MINO cells assessed as cell growth inhibition incubated for 6 days by celltiter-glo assay; conditions: 144 h, time 6 day; outline: as §2
[14] = system: NCI-H526; assay: Antiproliferative activity against human NCI-H526 cells assessed as cell growth inhibition incubated for 6 days by celltiter-glo assay; conditions: NCI-H526, 144 h, time 6 day; outline: as §2
[15] = system: NU-DHL-1; assay: Antiproliferative activity against human NU-DHL-1 cells assessed as cell growth inhibition incubated for 6 days by celltiter-glo assay; conditions: NU-DHL-1, 144 h, time 6 day; outline: as §2
[16] = Antiproliferative activity against human PER-403 cells assessed as cell growth inhibition incubated for 6 days by celltiter-glo assay; conditions: PER-403, 144 h, time 6 day; outline: as §2
[17] = Antiproliferative activity against human PER-624 cells assessed as cell growth inhibition incubated for 6 days by celltiter-glo assay; conditions: PER-624, 144 h, time 6 day; outline: as §2
[18] = system: RCK8; assay: Antiproliferative activity against human RCK8 cells assessed as cell growth inhibition incubated for 6 days by celltiter-glo assay; conditions: RCK8, 144 h, time 6 day; outline: as §2
[19] = system: Rec1; assay: Antiproliferative activity against human REC1 cells assessed as cell growth inhibition incubated for 6 days by celltiter-glo assay; conditions: Rec1, 144 h, time 6 day; outline: as §2
[20] = system: RL; assay: Antiproliferative activity against human RL cells assessed as cell growth inhibition incubated for 6 days by celltiter-glo assay; conditions: 144 h, time 6 day; outline: as §2
[21] = system: SF-295; assay: Antiproliferative activity against human SF-295 cells assessed as cell growth inhibition incubated for 6 days by celltiter-glo assay; conditions: SF-295, 144 h, time 6 day; outline: as §2
[22] = system: SF-539; assay: Antiproliferative activity against human SF-539 cells assessed as cell growth inhibition incubated for 6 days by celltiter-glo assay; conditions: SF-539, 144 h, time 6 day; outline: as §2
[23] = system: SU-DHL10; assay: Antiproliferative activity against human SU-DHL-10 cells assessed as cell growth inhibition incubated for 6 days by celltiter-glo assay; conditions: SU-DHL10, 144 h, time 6 day; outline: as §2
[24] = system: SU-DHL-16; assay: Antiproliferative activity against human SU-DHL-16 cells assessed as cell growth inhibition incubated for 6 days by celltiter-glo assay; conditions: SU-DHL-16, 144 h, time 6 day; outline: as §2
[25] = system: SUD4; assay: Antiproliferative activity against human SU-DHL-4 cells assessed as cell growth inhibition incubated for 6 days by celltiter-glo assay; conditions: SU-DHL-4, 144 h, time 6 day; outline: as §2
[26] = system: SU-DHL-5; assay: Antiproliferative activity against human SU-DHL-5 cells assessed as cell growth inhibition incubated for 6 days by celltiter-glo assay; conditions: SU-DHL-5, 144 h, time 6 day; outline: as §2
[27] = system: SU-DHL-8; assay: Antiproliferative activity against human SU-DHL-8 cells assessed as cell growth inhibition incubated for 6 days by celltiter-glo assay; conditions: SU-DHL-8, 144 h, time 6 day; outline: as §2
[28] = system: SW780; assay: Antiproliferative activity against human SW780 cells assessed as cell growth inhibition incubated for 6 days by celltiter-glo assay; conditions: SW780, 144 h, time 6 day; outline: as §2
[29] = system: T-24; assay: Antiproliferative activity against human T24 cells assessed as cell growth inhibition incubated for 6 days by celltiter-glo assay; conditions: T-24, 144 h, time 6 day; outline: as §2
[30] = system: U2932; assay: Antiproliferative activity against human U2932 cells assessed as cell growth inhibition incubated for 6 days by celltiter-glo assay; conditions: U2932, 144 h, time 6 day; outline: as §2
[31] = system: U-2940; assay: Antiproliferative activity against human U-2940 cells assessed as cell growth inhibition incubated for 6 days by celltiter-glo assay; conditions: U-2940, 144 h, time 6 day; outline: as §2
[32] = system: UMUC3; assay: Antiproliferative activity against human UMUC3 cells assessed as cell growth inhibition incubated for 6 days by celltiter-glo assay; conditions: UMUC3, 144 h, time 6 day; outline: as §2
[33] = system: WSU-NHL; assay: Antiproliferative activity against human WSU-NHL cells assessed as cell growth inhibition incubated for 6 days by celltiter-glo assay; conditions: 144 h, time 6 day; outline: as §2
[34] = system: Z-138; assay: Antiproliferative activity against human Z138 cells assessed as cell growth inhibition incubated for 6 days by celltiter-glo assay; conditions: Z-138, 144 h, time 6 day; outline: as §2
[35] = system: ZR-75-1; assay: Antiproliferative activity against human ZR-75-1 cells assessed as cell growth inhibition incubated for 6 days by celltiter-glo assay; conditions: ZR-75-1, 144 h, time 6 day; outline: as §2

SMILES	GI50 [1] [µM]	GI50 [2] [µM]	GI50 [3] [µM]	GI50 [4] [µM]	GI50 [5] [µM]	GI50 [6] [µM]	GI50 [7] [µM]	GI50 [8] [µM]	GI50 [9] [µM]	GI50 [10] [µM]	GI50 [11] [µM]	GI50 [12] [µM]	GI50 [13] [µM]	GI50 [14] [µM]	GI50 [15] [µM]	GI50 [16] [µM]	GI50 [17] [µM]	GI50 [18] [µM]	GI50 [19] [µM]	GI50 [20] [µM]	further results
CC(=O)N1CCC(Nc2cc(C(=O)NC[C@H](O)CN3CCc4ccccc4C3)ncn2)CC1 [PEMRAMETOSTAT]	0.246	0.098	0.13	17.6	29.3	5.4	0.079	0.009	0.254	0.544	0.029	0.057	0.13	0.275	0.333	0.038	0.524	0.529	2.11	0.014	GI50 [21]: 24.7 µM; GI50 [22]: 0.061 µM; GI50 [23]: 0.054 µM; GI50 [24]: 0.099 µM; GI50 [25]: 0.492 µM; GI50 [26]: 0.028 µM; GI50 [27]: 0.053 µM; GI50 [28]: 0.29 µM; GI50 [29]: 0.765 µM; GI50 [30]: 0.053 µM; GI50 [31]: 10.2 µM; GI50 [32]: 29.3 µM; GI50 [33]: 0.008 µM; GI50 [34]: 0.004 µM; GI50 [35]: 11 µM
O=C(NC[C@H](O)CN1CCc2ccccc2C1)c1ccnc(NC2CCC2)c1	0.509	0.261	0.522	13.1	20.9	6.19	0.076	0.172	1.15	2.93	0.343	0.585	0.536	0.138	0.101	0.029	0.526	2.11	1.99	1.43	GI50 [21]: 9.84 µM; GI50 [22]: 0.075 µM; GI50 [23]: 0.495 µM; GI50 [24]: 0.124 µM; GI50 [25]: 0.571 µM; GI50 [26]: 0.132 µM; GI50 [27]: 1.22 µM; GI50 [28]: 0.451 µM; GI50 [29]: 0.65 µM; GI50 [30]: 0.336 µM; GI50 [31]: 2.35 µM; GI50 [32]: 19.2 µM; GI50 [33]: 0.076 µM; GI50 [34]: 0.014 µM; GI50 [35]: 2.62 µM
